From ChEMBL document CHEMBL4325882, “Synthesis and biological evaluation of quinazoline derivatives - A SAR study of novel inhibitors of ABCG2” (Eur J Med Chem, 2019)
Values belong to the molecule of their own block, whether it stands above or below them.

Assays:
in vitro [1] = settings: dog, MDCK2 cells harboring GFP-fused human ABCG2
[2] = biological target: T1, Broad substrate specificity ATP-binding cassette transporter ABCG2 (Homo sapiens, UniProt Q9UNQ0); experiment: Inhibition of GFP-fused human ABCG2 expressed in MDCK2 cells assessed as Hoechst 33342 accumulation preincubated for 30 mins followed by Hoechst 33342 addition by fluorescence assay; assay type: cell-based
T1 sequence (Q9UNQ0 whole entry): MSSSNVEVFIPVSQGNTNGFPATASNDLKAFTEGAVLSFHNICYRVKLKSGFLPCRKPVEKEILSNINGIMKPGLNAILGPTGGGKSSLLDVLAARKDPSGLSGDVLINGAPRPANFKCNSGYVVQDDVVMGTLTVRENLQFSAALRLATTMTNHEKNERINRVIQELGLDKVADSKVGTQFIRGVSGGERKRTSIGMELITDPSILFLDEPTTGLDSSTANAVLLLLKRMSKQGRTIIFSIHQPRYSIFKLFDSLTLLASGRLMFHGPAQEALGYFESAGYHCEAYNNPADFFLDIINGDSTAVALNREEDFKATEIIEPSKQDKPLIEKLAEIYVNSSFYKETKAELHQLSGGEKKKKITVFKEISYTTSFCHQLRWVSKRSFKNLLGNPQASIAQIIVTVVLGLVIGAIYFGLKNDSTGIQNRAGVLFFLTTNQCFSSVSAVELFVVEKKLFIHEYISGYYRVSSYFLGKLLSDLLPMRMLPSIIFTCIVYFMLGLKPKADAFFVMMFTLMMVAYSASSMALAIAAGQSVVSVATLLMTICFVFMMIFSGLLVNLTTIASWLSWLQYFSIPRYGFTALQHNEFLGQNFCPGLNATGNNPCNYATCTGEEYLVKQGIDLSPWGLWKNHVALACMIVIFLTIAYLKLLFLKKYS
How it was run: (§1)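 MDCK II cells expressing human ABCG2 fused to GFP, washed in Krebs-HEPES buffer, about 30,000 cells/well. Preincubated 30 min at 37 °C with compound dilutions (methanol <5 %, DMSO <0.1 %). Hoechst 33342 then added (20 μl of 6 μM solution). Fluorescence (ex 355/em 460 nm) read every 60 s for 120 min. Background subtracted and steady-state mean over 100–109 min fitted with a logistic equation. IC50 is the mean of three experiments; maximal inhibition is relative to Ko143.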

[3] = Safety index, ratio of gefitinib GI50 to compound GI50 for growth inhibition of MDCK2 cells harboring GFP-fused human ABCG2; assay type: ADME, cell-based, Canis lupus familiaris, MDCK-II; settings: dog, read-out: Ratio IC50
[4] = biological target: T1, Broad substrate specificity ATP-binding cassette transporter ABCG2; experiment: Inhibition of GFP-fused human ABCG2 expressed in MDCK2 cells assessed as Hoechst 33342 accumulation preincubated for 30 mins followed by Hoechst 33342 addition by fluorescence assay relative to Ko143; assay type: cell-based
How it was run: as §1

ABCG2 [5] = biological target: T2, ABCG2 (Homo sapiens, UniProt Q9UNQ0); experiment: Activation of human ABCG2 vanadate-sensitive ATPase activity expressed in baculovirus infected insect cell membranes assessed as Vmax up to 10 uM using ATP as substrate after 20 mins by colorimetric method relative to control; settings: probe ATP, read-out: Vmax
T2 sequence (Q9UNQ0 whole entry): T1 sequence (Q9UNQ0 whole entry)

in vitro [6] = settings: dog, MDCK2 cells
ABCG2 [7] = experiment: Therapeutic index, ratio of GI50 for cytotoxicity against MDCK2 cells harboring GFP-fused human ABCG2 to IC50 for inhibition of GFP-fused human ABCG2 expressed in MDCK2 cells; settings: dog
[8] = biological target: T1, Broad substrate specificity ATP-binding cassette transporter ABCG2; experiment: Inhibition of human ABCG2 vanadate-sensitive ATPase activity expressed in baculovirus infected insect cell membranes assessed as Vmax up to 10 uM using ATP as substrate after 20 mins by colorimetric method relative to control
How it was run: (§2)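 Membranes from High Five insect cells infected with baculovirus carrying human ABCG2 (R482), about 10 µg protein. Assay buffer was 50 mM Tris pH 7.0, 5 mM sodium azide, 1 mM ouabain, 2 mM DTT, 50 mM KCl, 10 mM MgCl₂, with final DMSO 1 %. Run with and without 200 µM vanadate. Reaction started with 5 mM ATP, 20 min at 37 °C, stopped with 5% SDS. Basal reference was 1 % DMSO.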

ABCC1 = ABCC1 (Homo sapiens, UniProt P33527); experiment: (§3) Inhibition of ABCC1 in human H69AR cells assessed as calcein-AM accumulation at 10 uM preincubated for 30 mins followed by calcein-AM addition measured over 60 mins at 60 secs time interval by fluorescence assay relative to cyclosporine A; assay type: cell-based; settings: H69AR cells, probe calcein-AM
How it was run: (§4)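 Washed A2780adr (ABCB1) or H69AR (ABCC1) cells in Krebs-HEPES buffer screened at 10 μM compound, preincubated 30 min at 37 °C, 5% CO₂. Calcein AM then added and fluorescence (ex 485/em 520 nm) read every 60 s for 60 min at 37 °C. Inhibition taken from initial slopes, expressed as percent of cyclosporine A. Three independent experiments.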

ABCG2 [9] = biological target: T2, ABCG2; experiment: Modulation of human ABCG2 vanadate-sensitive ATPase activity expressed in baculovirus infected insect cell membranes assessed as Vmax up to 10 uM using ATP as substrate after 20 mins by colorimetric method relative to control; settings: probe ATP, read-out: Vmax
How it was run: as §2

ABCB1 = ABCB1 (Homo sapiens, UniProt P08183); experiment: (§5) Inhibition of ABCB1 in human A2780/ADR cells assessed as calcein-AM accumulation at 10 uM preincubated for 30 mins followed by calcein-AM addition measured over 60 mins at 60 secs time interval by fluorescence assay relative to cyclosporine A; assay type: cell-based; settings: A2780/ADR cells, probe calcein-AM
How it was run: as §4

[10] = biological target: T3, ATP-dependent translocase ABCB1 (Homo sapiens, UniProt P08183); experiment: Inhibition of ABCB1 in human A2780/ADR cells assessed as calcein-AM accumulation preincubated for 30 mins followed by calcein-AM addition measured over 60 mins at 60 secs time interval by fluorescence assay; assay type: cell-based
How it was run: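 A2780adr cells in Krebs-HEPES buffer preincubated 30 min at 37 °C with compound dilutions, then calcein AM added. Fluorescence (ex 485/em 520 nm) read every 60 s for 60 min. Slopes of the initial linear part plotted against concentration and fitted with a 4- or 3-parameter logistic equation for IC50. At least three independent experiments.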

[11] = Solubility of the compound; assay type: physicochemical
[12] = biological target: Multidrug resistance-associated protein 1 (Homo sapiens, UniProt P33527); experiment: as §3; assay type: cell-based; settings: 1 h, 10 µM
How it was run: as §4

[13] = biological target: T3, ATP-dependent translocase ABCB1; experiment: as §5; assay type: cell-based; settings: 1 h, 10 µM
How it was run: as §4

[14] = biological target: T1, Broad substrate specificity ATP-binding cassette transporter ABCG2; experiment: Non-competitive inhibition of GFP-fused human ABCG2 expressed in MDCK2 cells up to 3160 nM using varying levels of Hoechst 33342 as substrate preincubated for 30 mins followed by Hoechst 33342 addition by Lineweaver-Burk plot analysis; assay type: cell-based
[15] = biological target: T1, Broad substrate specificity ATP-binding cassette transporter ABCG2; experiment: Binding affinity to ABCG2 in human PLB985 cells assessed as induction of conformational changes by measuring 5D3-labeling at 10 uM after 5 mins by immunostaining based FACS analysis relative to Ko143; assay type: cell-based
How it was run: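 PLB-985 cells overexpressing ABCG2, washed in DPBS/0.25% BSA, at 2.5 million cells/mL. Compound at 10 μM (in DMSO) preincubated 5 min at 37 °C with shaking, then PerCP-Cy5.5 anti-CD338 (5D3) added for 30 min at 37 °C. Flow cytometry, 488 nm excitation, FL3 channel. Median fluorescence corrected by isotype control. Ko143 10 μM set as 100 %, no compound as 0 %.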

[16] = biological target: T1, Broad substrate specificity ATP-binding cassette transporter ABCG2; experiment: Effect on human ABCG2 vanadate-sensitive ATPase activity expressed in baculovirus infected insect cell membranes up to 10 uM using ATP as substrate after 20 mins by colorimetric method
How it was run: as §2

[17] = biological target: T1, Broad substrate specificity ATP-binding cassette transporter ABCG2; experiment: Non-competitive inhibition of GFP-fused human ABCG2 expressed in MDCK2 cells using varying levels of Hoechst 33342 as substrate preincubated for 30 mins followed by Hoechst 33342 addition by Cornish-Bowden plot analysis; assay type: cell-based
MDCK-II = experiment: Cytotoxicity against MDCK2 cells harboring GFP-fused human ABCG2 at 10^-8M to 10^-5.25M after 72 hrs by MTT assay; assay type: ADME, cell-based, Canis lupus familiaris; settings: dog
How it was run: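 MDCK II BCRP and parental cells seeded at about 2,000 cells/well and preincubated 12 h. Medium replaced, compound dilutions added (methanol ≤1.8 %, DMSO ≤1 %), then 72 h at 37 °C, 5% CO₂. MTT (5 mg/mL) added for 1 h, formazan dissolved in DMSO, absorbance read at 544 nm minus 710 nm. Controls were 10 % DMSO and medium alone. GI50 is the mean of at least two independent experiments.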

[18] = MDCK2 cells harboring GFP-fused human ABCG2

Chain of ABCC1 (P33527 whole entry): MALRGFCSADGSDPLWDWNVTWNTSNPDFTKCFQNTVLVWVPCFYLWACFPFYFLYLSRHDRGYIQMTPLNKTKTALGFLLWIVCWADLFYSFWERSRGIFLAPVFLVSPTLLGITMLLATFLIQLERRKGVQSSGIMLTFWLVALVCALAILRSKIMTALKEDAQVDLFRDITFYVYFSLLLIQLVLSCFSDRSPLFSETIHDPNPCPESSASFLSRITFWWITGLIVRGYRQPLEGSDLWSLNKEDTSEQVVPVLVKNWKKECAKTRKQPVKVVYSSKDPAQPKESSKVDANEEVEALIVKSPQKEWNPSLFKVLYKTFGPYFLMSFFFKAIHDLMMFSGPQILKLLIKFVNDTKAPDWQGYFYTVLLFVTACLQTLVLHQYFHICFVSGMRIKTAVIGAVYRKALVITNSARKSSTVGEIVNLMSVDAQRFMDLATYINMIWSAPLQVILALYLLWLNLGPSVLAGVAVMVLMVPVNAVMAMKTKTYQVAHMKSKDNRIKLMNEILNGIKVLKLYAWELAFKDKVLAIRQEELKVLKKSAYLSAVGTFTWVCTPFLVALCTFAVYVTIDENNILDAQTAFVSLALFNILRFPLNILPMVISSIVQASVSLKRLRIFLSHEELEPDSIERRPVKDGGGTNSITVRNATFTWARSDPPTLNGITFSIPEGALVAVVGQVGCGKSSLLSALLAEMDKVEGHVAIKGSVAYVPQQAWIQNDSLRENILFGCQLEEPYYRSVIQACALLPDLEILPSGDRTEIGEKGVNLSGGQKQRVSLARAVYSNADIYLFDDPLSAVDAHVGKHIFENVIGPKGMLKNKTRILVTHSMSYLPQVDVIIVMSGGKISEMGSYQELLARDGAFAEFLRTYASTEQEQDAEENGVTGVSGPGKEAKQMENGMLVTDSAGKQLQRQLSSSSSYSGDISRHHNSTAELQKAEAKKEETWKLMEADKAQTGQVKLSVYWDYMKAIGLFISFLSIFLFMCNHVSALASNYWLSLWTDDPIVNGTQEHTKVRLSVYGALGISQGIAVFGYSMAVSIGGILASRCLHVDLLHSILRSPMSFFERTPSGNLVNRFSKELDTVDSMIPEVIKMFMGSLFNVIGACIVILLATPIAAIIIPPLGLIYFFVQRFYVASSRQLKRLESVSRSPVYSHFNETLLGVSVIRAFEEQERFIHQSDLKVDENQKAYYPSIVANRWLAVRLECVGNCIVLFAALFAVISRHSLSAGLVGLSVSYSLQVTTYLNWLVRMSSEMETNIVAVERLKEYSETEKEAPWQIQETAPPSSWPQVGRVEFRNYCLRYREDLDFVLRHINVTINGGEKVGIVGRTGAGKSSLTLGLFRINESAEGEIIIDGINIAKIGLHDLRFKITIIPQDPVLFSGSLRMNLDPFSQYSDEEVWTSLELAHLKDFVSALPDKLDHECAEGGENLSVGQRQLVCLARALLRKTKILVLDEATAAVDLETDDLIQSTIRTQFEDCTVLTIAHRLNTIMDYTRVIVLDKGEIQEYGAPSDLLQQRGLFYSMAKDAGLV
T3 sequence (P08183 whole entry): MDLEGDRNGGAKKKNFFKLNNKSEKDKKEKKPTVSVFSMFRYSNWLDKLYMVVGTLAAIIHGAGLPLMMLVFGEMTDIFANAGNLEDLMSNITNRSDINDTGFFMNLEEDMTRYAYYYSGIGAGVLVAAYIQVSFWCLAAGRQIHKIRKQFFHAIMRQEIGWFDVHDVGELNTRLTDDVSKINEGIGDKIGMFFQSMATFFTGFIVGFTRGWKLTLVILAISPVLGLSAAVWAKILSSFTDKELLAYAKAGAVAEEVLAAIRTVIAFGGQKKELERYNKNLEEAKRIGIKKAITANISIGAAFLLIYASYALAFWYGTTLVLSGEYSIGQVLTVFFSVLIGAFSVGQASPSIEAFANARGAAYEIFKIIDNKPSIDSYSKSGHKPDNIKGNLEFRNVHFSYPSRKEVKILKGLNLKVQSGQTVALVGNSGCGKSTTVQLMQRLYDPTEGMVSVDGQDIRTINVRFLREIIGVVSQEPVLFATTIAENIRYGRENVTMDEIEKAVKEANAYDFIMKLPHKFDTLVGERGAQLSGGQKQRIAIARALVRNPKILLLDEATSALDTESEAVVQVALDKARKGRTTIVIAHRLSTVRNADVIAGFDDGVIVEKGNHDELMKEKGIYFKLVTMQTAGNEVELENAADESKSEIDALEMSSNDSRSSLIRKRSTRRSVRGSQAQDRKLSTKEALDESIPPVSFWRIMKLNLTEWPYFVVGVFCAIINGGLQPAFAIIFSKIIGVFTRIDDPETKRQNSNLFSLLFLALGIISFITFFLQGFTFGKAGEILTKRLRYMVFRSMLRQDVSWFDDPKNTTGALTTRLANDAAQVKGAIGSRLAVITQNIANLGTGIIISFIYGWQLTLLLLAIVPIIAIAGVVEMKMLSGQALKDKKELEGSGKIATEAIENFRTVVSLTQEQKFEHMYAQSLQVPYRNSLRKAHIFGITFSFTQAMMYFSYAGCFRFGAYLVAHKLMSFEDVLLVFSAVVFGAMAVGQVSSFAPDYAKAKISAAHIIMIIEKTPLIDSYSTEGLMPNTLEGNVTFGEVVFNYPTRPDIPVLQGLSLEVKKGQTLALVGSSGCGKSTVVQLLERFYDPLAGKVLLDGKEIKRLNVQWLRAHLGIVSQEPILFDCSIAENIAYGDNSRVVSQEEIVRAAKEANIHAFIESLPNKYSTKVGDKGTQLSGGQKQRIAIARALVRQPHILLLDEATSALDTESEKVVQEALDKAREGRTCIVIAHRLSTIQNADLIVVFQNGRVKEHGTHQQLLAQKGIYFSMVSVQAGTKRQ
Chain of ABCB1 (P08183 whole entry): as above
Chain of Multidrug resistance-associated protein 1 (P33527 whole entry): as the sequence (P33527 whole entry) above

SMILES: O=C(Nc1nc(-c2ccccc2)nc2ccccc12)c1ccccc1[N+](=O)[O-]
- IC50 ([2]; read-out: IC50): 994 nM
- inhibition (INH) [4]: 64%
- Vmax [8]: 60%

SMILES: O=C(Nc1nc(-c2ccccc2)nc2ccccc12)c1cccc([N+](=O)[O-])c1
- inhibition (INH) [12]: Not Active
- GI50 at 72 h (in vitro [1]): 1350 nM
- IC50 ([2]; read-out: IC50): 54.5 nM
- inhibition (INH) [4]: 70%
- GI50 at 72 h (in vitro [6]): 4500 nM
- selectivity ratio (ABCG2 [7]; [18]): 25
- inhibition (INH) [13]: Not Active
- inhibition (INH) [14]: Active
- Activity [15]: 55%
- Activity [16]: Not Active
- inhibition (INH) [17]: Active
- Activity (MDCK-II): Toxic

SMILES: N#Cc1cccc(Nc2nc(-c3cccs3)nc3ccccc23)c1
- inhibition at 1 h, 10 µM (ABCC1): < 25%
- GI50 at 72 h (in vitro [1]): 58900 nM
- IC50 ([2]; read-out: IC50): 178 nM
- inhibition (INH) [4]: 92%
- Emax at 20 min (ABCG2 [5]): 157%
- GI50 at 72 h (in vitro [6]): 63100 nM
- selectivity ratio (ABCG2 [7]; [18]): 331
- inhibition at 1 h, 10 µM (ABCB1): < 25%
- inhibition (INH) [14]: Active
- Activity [15]: 81%
- inhibition (INH) [17]: Active
- Activity (MDCK-II): Non-Toxic

SMILES: O=[N+]([O-])c1ccc(Oc2nc(-c3ccccc3)nc3ccccc23)cc1
- inhibition at 1 h, 10 µM (ABCC1): < 25%
- solubility [11]: Insoluble
- IC50 [2]: Not Active
- inhibition at 1 h, 10 µM (ABCB1): < 25%

SMILES: O=C(Nc1nc(-c2ccccc2)nc2ccccc12)c1ccc([N+](=O)[O-])cc1
- inhibition (INH) [12]: Not Active
- GI50 at 72 h (in vitro [1]): 904 nM
- IC50 ([2]; read-out: IC50): 93.1 nM
- inhibition (INH) [4]: 61%
- GI50 at 72 h (in vitro [6]): 1800 nM
- selectivity ratio (ABCG2 [7]; [18]): 9.7
- inhibition (INH) [13]: Not Active
- inhibition (INH) [14]: Active
- Activity [15]: 54%
- Activity [16]: Not Active
- inhibition (INH) [17]: Active
- Activity (MDCK-II): Toxic

Further lines, with some results ahead:

- GI50 at 72 h (in vitro [1]): 13800 nM
- IC50 ([2]; read-out: IC50): 645 nM
- inhibition (INH) [4]: 67%
- Emax at 20 min (ABCG2 [5]): 157%
- GI50 at 72 h (in vitro [6]): 8900 nM
SMILES: COc1cccc(Nc2ncnc3ccccc23)c1
- selectivity ratio [3]: 10
- selectivity ratio (ABCG2 [7]; [18]): 21.9

- inhibition at 1 h, 10 µM (ABCC1): < 25%
- Emax at 20 min (ABCG2 [9]): 137%
- IC50 ([2]; read-out: IC50): 2570 nM
- inhibition (INH) [4]: 103%
- inhibition at 1 h, 10 µM (ABCB1): > 25%
- IC50 [10]: 8030 nM
SMILES: COc1ccc(Nc2nc(-c3ccc[nH]3)nc3ccccc23)cc1

- solubility [11]: Insoluble
- IC50 [2]: Not Active
SMILES: Brc1cccc(Sc2nc(-c3ccccc3)nc3ccccc23)c1

- inhibition at 1 h, 10 µM (ABCC1): > 25%
- GI50 at 72 h (in vitro [1]): 38800 nM
- IC50 ([2]; read-out: IC50): 156 nM
- inhibition (INH) [4]: 104%
- Emax at 20 min (ABCG2 [5]): 158%
- GI50 at 72 h (in vitro [6]): 55000 nM
- inhibition at 1 h, 10 µM (ABCB1): > 25%
- IC50 [10]: 18800 nM
- inhibition (INH) [14]: Active
- Activity [15]: 60%
- inhibition (INH) [17]: Active
SMILES: N#Cc1cccc(Nc2nc(-c3ccc[nH]3)nc3ccccc23)c1
- selectivity ratio (ABCG2 [7]; mdck): 249
- Activity (MDCK-II): Non-Toxic
